ChEMBL document CHEMBL4007505 (J Med Chem, 2017)
Calls of active or inactive are those of the source. The calls are words filed in the database; no cut-off is given here.

How the values were obtained:
[1] = target: T1, Sodium-dependent dopamine transporter (Homo sapiens, UniProt Q01959); assay: Enhancing of [3H]WIN35,428 binding to recombinant human DAT expressed in HEK293 cell membranes at 10 uM pre-incubated for 10 mins before radioligand addition and measured 90 mins after radioligand addition by micro beta scintillation counting analysis relative to control
[2] = target: T1, Sodium-dependent dopamine transporter; assay: Inhibition of [3H]WIN35,428 binding to recombinant human DAT expressed in HEK293 cell membranes at 10 uM pre-incubated for 10 mins before radioligand addition and measured 90 mins after radioligand addition by micro beta scintillation counting analysis relative to control
Adenosine receptor A3 [3] = target: T2, Adenosine receptor A3 (Homo sapiens, UniProt P0DMS8); assay: Displacement of [125I]N6-(4-amino-3-iodobenzyl)adenosine-5'-N-methyluronamide from human A3AR expressed in HEK293T cells pre-incubated for 10 mins before radioligand addition and measured 90 mins after radioligand addition by micro beta scintillation counting analysis relative to control; type: cell-based, HEK-293T
T2 sequence (P0DMS8 whole entry): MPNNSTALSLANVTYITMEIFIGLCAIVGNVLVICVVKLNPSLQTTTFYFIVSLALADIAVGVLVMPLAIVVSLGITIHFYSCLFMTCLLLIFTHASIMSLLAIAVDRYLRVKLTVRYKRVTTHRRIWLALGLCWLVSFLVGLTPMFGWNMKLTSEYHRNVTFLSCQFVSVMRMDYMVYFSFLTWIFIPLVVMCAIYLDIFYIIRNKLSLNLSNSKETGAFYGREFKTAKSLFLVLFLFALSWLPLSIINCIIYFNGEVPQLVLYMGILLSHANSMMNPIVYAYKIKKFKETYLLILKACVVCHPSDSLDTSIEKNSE

[4] = target: T3, Adenosine receptor A3 (Mus musculus) (UniProt Q61618); assay: Displacement of [125I]N6-(4-amino-3-iodobenzyl)adenosine-5'-N-methyluronamide from mouse A3AR expressed in HEK293T cells at 10 uM pre-incubated for 10 mins before radioligand addition and measured 90 mins after radioligand addition by micro beta scintillation counting analysis relative to control; type: cell-based
T3 sequence (whole entry): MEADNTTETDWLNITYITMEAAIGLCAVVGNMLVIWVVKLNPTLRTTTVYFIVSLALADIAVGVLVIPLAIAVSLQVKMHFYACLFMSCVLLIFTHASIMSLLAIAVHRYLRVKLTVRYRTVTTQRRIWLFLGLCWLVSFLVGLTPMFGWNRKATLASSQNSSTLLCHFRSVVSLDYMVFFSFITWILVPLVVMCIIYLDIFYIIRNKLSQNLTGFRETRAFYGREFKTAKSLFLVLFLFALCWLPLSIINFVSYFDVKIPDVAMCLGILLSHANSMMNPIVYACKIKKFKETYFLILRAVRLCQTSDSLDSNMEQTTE

[5] = target: T1, Sodium-dependent dopamine transporter; assay: Enhancing of [125I]RTI-55 binding to recombinant human DAT expressed in HEK293 cell membranes preincubated for 10 mins followed by radioligand addition measured after 90 mins by micro beta scintillation counting analysis; design: concentration or dose not given beside the values; settings: for EC50: read-out: EC50
Procedure, shortened: (§1)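 Membranes of HEK-293 cells stably expressing hDAT, hNET or hSERT. […] Compound preincubated 10 min at room temperature, then [125I]23 (40-80 pM final) or [3H]26 (1-3 nM for DAT and NET, 10-13 nM for SERT) added. Incubated 90 min at room temperature in the dark, then filtered. EC50 or Ki; mean ± SEM.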

[6] = target: T1, Sodium-dependent dopamine transporter; assay: Enhancing of [3H]mazindol binding to recombinant human DAT expressed in HEK293 cell membranes preincubated for 10 mins followed by radioligand addition measured after 90 mins by micro beta scintillation counting analysis; design: concentration or dose not given beside the values; settings: for EC50: read-out: EC50; procedure, shortened: as §1
[7] = target: T4, Sodium-dependent noradrenaline transporter (Homo sapiens, UniProt P23975); assay: Enhancing of [125I]RTI-55 binding to recombinant human NET expressed in HEK293 cell membranes preincubated for 10 mins followed by radioligand addition measured after 90 mins by micro beta scintillation counting analysis; design: concentration or dose not given beside the values; settings: for EC50: read-out: EC50
[8] = target: T1, Sodium-dependent dopamine transporter; assay: Inhibition of recombinant human DAT expressed in HEK293 cell […] as reduction in [3H]-DA uptake incubated for 22 mins by micro beta scintillation counting analysis
[9] = target: T4, Sodium-dependent noradrenaline transporter; assay: Enhancing of [3H]mazindol binding to recombinant human NET expressed in HEK293 cell membranes preincubated for 10 mins followed by radioligand addition measured after 90 mins by micro beta scintillation counting analysis
[10] = target: T4, Sodium-dependent noradrenaline transporter; assay: Inhibition of recombinant human NET expressed in HEK293 […] assessed as reduction in [3H]-norepinephrine uptake incubated for 22 mins by micro beta scintillation counting analysis
[11] = target: T5, Sodium-dependent serotonin transporter (Homo sapiens, UniProt P31645); assay: Enhancing of [125I]RTI-55 binding to recombinant human SERT expressed in HEK293 cell membranes preincubated for 10 mins followed by radioligand addition measured after 90 mins by micro beta scintillation counting analysis; settings: for EC50: read-out: EC50
[12] = target: T5, Sodium-dependent serotonin transporter; assay: Enhancing of [3H]mazindol binding to recombinant human SERT expressed in HEK293 cell membranes preincubated for 10 mins followed by radioligand addition measured after 90 mins by micro beta scintillation counting analysis
Target sequence in this assay (P31645 whole entry): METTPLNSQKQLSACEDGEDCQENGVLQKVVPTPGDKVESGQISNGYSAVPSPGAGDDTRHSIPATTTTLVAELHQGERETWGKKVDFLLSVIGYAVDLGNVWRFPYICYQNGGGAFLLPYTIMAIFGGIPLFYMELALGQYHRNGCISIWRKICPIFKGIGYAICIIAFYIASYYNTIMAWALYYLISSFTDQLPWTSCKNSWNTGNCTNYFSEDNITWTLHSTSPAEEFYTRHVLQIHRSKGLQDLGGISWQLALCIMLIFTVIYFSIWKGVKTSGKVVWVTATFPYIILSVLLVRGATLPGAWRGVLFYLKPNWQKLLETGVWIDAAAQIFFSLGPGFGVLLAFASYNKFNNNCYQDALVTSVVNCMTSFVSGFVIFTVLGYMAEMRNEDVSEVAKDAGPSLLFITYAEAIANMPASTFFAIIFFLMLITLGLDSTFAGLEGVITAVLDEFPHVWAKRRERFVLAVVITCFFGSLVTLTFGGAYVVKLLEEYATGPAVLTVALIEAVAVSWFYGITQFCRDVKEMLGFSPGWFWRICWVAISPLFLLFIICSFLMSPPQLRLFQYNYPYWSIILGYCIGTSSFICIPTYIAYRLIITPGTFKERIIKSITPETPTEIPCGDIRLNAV

[13] = target: T6, 5-hydroxytryptamine receptor 2C (Homo sapiens, UniProt P28335); assay: Displacement of [3H]Mesulergine from human 5-HT2C receptor
T6 sequence (P28335 whole entry): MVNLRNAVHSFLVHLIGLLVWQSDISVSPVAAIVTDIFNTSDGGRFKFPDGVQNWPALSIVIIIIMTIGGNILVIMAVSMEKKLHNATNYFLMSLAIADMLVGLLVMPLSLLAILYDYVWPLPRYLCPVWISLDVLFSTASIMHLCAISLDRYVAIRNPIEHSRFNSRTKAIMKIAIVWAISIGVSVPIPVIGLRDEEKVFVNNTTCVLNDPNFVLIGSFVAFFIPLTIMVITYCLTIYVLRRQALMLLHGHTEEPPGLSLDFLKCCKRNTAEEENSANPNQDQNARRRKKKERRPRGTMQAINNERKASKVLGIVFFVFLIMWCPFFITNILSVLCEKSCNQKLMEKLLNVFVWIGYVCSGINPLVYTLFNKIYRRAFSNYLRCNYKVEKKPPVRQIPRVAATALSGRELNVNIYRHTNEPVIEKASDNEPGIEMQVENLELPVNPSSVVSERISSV

Adenosine receptor A3 [14] = target: T7, Adenosine receptor A3 (Mus musculus, UniProt Q61618); assay: Displacement of [125I]N6-(4-amino-3-iodobenzyl)adenosine-5'-N-methyluronamide from mouse A3AR expressed in HEK293T cells pre-incubated for 10 mins before radioligand addition and measured 90 mins after radioligand addition by micro beta scintillation counting analysis relative to control; type: cell-based
T7 sequence (Q61618 whole entry): T3 sequence (whole entry)

[15] = target: T1, Sodium-dependent dopamine transporter; assay: Enhancing of [3H]WIN35,428 binding to recombinant human DAT expressed in HEK293 cell membranes pre-incubated for 10 mins before radioligand addition and measured 90 mins after radioligand addition by micro beta scintillation counting analysis relative to control
[16] = target: Sodium-dependent dopamine transporter (Mus musculus) (UniProt Q61327); assay: (§2) Enhancing of [125I]RTI-55 binding to mouse DAT expressed in HEK293 cells preincubated for 10 mins followed by radioligand addition measured after 90 mins by micro beta scintillation counting analysis; type: cell-based
Procedure, shortened: (§3)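 Membranes preincubated 10 min at room temperature with compound in Krebs-HEPES buffer pH 7.4, then [125I]23 at fixed 45-50 pM for 90 min in the dark, filtered. […] EC50 and % control binding; mean ± SEM.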

[17] = target: T8, Sodium-dependent dopamine transporter (Mus musculus, UniProt Q61327); assay: as §2; type: cell-based; procedure, shortened: as §3
[18] = target: T8, Sodium-dependent dopamine transporter; assay: Inhibition of mouse DAT expressed in HEK293 cells assessed as reduction in [3H]-DA uptake; type: cell-based

T4 sequence (P23975 whole entry): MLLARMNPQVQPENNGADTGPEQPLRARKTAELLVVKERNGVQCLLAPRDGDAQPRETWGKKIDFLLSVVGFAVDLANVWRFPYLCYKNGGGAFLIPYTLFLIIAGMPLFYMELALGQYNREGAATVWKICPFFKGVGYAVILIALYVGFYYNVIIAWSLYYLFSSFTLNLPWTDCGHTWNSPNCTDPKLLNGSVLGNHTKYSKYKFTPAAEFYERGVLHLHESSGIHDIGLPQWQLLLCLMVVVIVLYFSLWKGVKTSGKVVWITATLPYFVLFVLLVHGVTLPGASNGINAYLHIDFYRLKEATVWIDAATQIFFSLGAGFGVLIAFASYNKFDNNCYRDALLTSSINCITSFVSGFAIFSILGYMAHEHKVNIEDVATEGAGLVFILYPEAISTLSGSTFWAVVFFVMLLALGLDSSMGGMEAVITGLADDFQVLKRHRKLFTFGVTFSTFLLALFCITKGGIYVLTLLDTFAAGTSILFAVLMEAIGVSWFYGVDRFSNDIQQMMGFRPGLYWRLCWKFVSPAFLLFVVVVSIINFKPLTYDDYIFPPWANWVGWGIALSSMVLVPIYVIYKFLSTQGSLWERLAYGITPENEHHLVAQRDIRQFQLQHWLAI
T1 sequence (Q01959 whole entry): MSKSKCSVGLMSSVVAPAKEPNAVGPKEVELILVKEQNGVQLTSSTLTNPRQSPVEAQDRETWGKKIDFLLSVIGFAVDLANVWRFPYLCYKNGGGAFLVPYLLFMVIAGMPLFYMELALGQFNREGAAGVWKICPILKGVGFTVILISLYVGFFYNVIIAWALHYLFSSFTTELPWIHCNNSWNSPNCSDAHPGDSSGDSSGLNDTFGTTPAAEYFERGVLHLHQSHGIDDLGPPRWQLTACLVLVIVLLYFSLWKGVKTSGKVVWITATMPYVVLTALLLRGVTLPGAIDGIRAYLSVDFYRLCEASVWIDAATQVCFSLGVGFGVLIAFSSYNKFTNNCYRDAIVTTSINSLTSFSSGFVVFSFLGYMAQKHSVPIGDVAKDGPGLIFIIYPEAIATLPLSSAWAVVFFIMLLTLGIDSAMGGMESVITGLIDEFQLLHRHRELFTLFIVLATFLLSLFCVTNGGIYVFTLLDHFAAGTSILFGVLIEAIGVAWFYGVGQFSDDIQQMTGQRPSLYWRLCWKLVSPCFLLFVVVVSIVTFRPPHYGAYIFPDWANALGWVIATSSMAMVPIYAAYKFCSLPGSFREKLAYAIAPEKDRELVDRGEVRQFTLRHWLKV
T8 sequence (Q61327 whole entry): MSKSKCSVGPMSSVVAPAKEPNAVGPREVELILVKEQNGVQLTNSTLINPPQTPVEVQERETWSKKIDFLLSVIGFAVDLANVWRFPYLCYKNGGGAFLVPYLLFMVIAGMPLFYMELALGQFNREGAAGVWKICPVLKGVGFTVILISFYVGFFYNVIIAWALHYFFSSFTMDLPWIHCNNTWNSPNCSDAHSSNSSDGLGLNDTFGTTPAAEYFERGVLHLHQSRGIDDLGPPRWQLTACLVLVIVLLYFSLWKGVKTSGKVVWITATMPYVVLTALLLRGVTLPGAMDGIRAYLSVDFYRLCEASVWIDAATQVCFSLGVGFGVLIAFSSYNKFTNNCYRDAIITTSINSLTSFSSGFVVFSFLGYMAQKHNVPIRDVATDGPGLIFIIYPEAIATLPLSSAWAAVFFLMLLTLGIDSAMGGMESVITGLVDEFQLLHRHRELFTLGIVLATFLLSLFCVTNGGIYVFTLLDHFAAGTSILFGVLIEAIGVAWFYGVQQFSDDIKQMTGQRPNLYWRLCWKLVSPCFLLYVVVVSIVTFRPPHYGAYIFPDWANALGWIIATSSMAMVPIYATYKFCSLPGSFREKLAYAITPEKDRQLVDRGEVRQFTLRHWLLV
Sodium-dependent dopamine transporter (Mus musculus), sequence (Q61327 whole entry): as above

Structure (SMILES) | Activity [1] | inhibition [2] | Ki (Adenosine receptor A3 [3]) | inhibition [4] | EC50 [15] | further results
CNc1nc(C#Cc2ccc(Cl)s2)nc2c1ncn2[C@H]1[C@H](O)[C@H](O)[C@]2(C(=O)OCCC(C)C)C[C@H]12 | 196% | inactive | 0.0244 µM | 32% |  | 
CNc1nc(C#Cc2ccc(Br)s2)nc2c1ncn2[C@H]1[C@H](O)[C@H](O)[C@]2(C(=O)OC)C[C@H]12 | 370% | inactive | 0.00856 µM | 57% |  | Activity [5]: 374%; EC50 [5]: 0.0535 µM; Activity [6]: 520%; EC50 [6]: 0.308 µM; Activity [7]: 293%; EC50 [7]: 0.4 µM; IC50 [8]: 0.246 µM; Activity [9]: inactive; IC50 [10]: 3.56 µM; Activity [11]: inactive; EC50 [11]: > 10 µM; EC50 [12]: > 10 µM; Ki [13]: 0.258 µM
CCCOC(=O)[C@@]12C[C@@H]1[C@@H](n1cnc3c(NC)nc(C#Cc4ccc(Cl)s4)nc31)[C@H](O)[C@@H]2O | 426% | inactive | 0.00578 µM |  |  | Ki (Adenosine receptor A3 [14]): 2.81 µM; Activity [5]: 461%; EC50 [5]: 0.294 µM; Activity [6]: 347%; EC50 [6]: 0.535 µM; Activity [7]: 302%; EC50 [7]: 0.98 µM; IC50 [8]: 1.14 µM; Activity [9]: inactive; IC50 [10]: 7.9 µM; Activity [11]: inactive; EC50 [11]: > 10 µM; EC50 [12]: > 10 µM
CNc1nc(C#Cc2ccc(Cl)s2)nc2c1ncn2[C@H]1[C@H](O)[C@H](O)[C@]2(C(=O)OC(C)C)C[C@H]12 | inactive | 36% | 0.0429 µM | 30% | > 1 µM | Ki [13]: 0.43 µM
CNc1nc(C#Cc2ccc(Cl)s2)nc2c1ncn2[C@H]1[C@H](O)[C@H](O)[C@]2(C(=O)OCCC3CCCCC3)C[C@H]12 | inactive |  | 0.77 µM | 5% |  | 
CNc1nc(C#Cc2ccc(Cl)s2)nc2c1ncn2[C@H]1[C@H](O)[C@H](O)[C@]2(C(=O)O)C[C@H]12 | 50% | inactive |  | 0% | > 1 µM | 
CNc1nc(C#Cc2ccc(Cl)s2)nc2c1ncn2[C@H]1[C@H](O)[C@H](O)[C@]2(C(=O)NCCN)C[C@H]12 | 136% | inactive | 0.156 µM | 0% | > 1 µM | 
CCNc1cc(C#Cc2ccc(Cl)s2)nc2c1ncn2[C@H]1[C@H](O)[C@H](O)[C@]2(C(=O)NC)C[C@H]12 | inactive |  |  |  |  | 
CCOC(=O)[C@@]12C[C@@H]1[C@@H](n1cnc3c(NC)nc(C#Cc4ccc(Cl)s4)nc31)[C@H](O)[C@@H]2O | 539% | inactive | 0.0145 µM | 45% |  | Activity [5]: 434%; EC50 [5]: 0.034 µM; Activity [6]: 455%; EC50 [6]: 0.267 µM; Activity [7]: 365%; EC50 [7]: 0.49 µM; IC50 [8]: 0.107 µM; Activity [9]: inactive; IC50 [10]: 3.98 µM; Activity [11]: inactive; EC50 [11]: > 10 µM; EC50 [12]: > 10 µM; Emax [16]: 1560%; EC50 [17]: 1.07 µM; IC50 [18]: 1.17 µM
CCOC(=O)[C@@]12C[C@@H]1[C@@H](n1cnc3c(NC)nc(C#Cc4ccc(Br)s4)nc31)[C@H](O)[C@@H]2O | 430% | inactive | 0.00642 µM |  | 0.4 µM | Ki (Adenosine receptor A3 [14]): 1.8 µM
CNc1nc(C#Cc2ccc(Cl)s2)nc2c1ncn2[C@H]1[C@H](O)[C@H](O)[C@]2(C(=O)OCCCc3ccccc3)C[C@H]12 | inactive |  |  | 9% |  | 
CCCCOC(=O)[C@@]12C[C@@H]1[C@@H](n1cnc3c(NC)nc(C#Cc4ccc(Cl)s4)nc31)[C@H](O)[C@@H]2O | 285% | inactive | 0.0175 µM | 54% | 1.2 µM | 
